Measurements from ChEMBL document CHEMBL1125695, “Potential anti-AIDS drugs. Lipophilic, adenosine deaminase-activated prodrugs” (J Med Chem, 1991).
Blank lines part the entries; values can stand above or below the molecule they belong to.

Columns and labels:
[1] = Partition coefficient (logP); type: physicochemical; settings: octanol/water
Method in brief: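 Microscale shake-flask method: compound from DMSO stock into 1.0 mL octanol-saturated 0.01 M potassium phosphate pH 7.0, then mixed with 1.0 mL buffer-saturated n-octanol at 24–26 °C. Stood 15 min, phases centrifuged, each analysed by HPLC. P is the octanol/buffer peak-area ratio; mean ± SD of three independent determinations.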

[2] = Kinetic parameter Vmax at pH 7.4 and 37 degree Centigrade; type: ADME
Method in brief: (§1)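 Calf intestinal mucosa adenosine deaminase with dideoxynucleoside substrates in 0.01 M Tris pH 7.4 at 37 °C. Aliquots quenched with cold 2 μM 2'-deoxycoformycin, ultrafiltered, and substrate loss followed by reversed-phase HPLC (CH3CN in pH 7.0 phosphate). Relative rates taken at 50 μM substrate with 0.7 unit/mL enzyme, referenced to ddA = 100.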

[3] = Kinetic parameter relative rate measured at 50 uM at pH 7.4 and 37 degree Centigrade; type: ADME; settings: pH 7.4, 50 µM; method in brief: as §1
[4] = Anti-HIV activity (% toxicity) in ATH-8 cells at 5 uM in presence of 2'-deoxycoformycin at 10 uM; type: cell-based; settings: human, ath-8, 5 µM
Method in brief: (§2)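 CD4+ ATH8 cells (200 000) exposed 1 h to cell-free HIV-1/IIIB, 43 TCID50 (1087 for one analogue), resuspended in 2 mL IL-2 medium with 15% fetal calf serum, cultured at 37 °C in 5% CO2 with or without compound; dCF alone 5 μM. Day 8 viable cells counted by dye exclusion. % protection and % toxicity computed versus infected-untreated and uninfected-untreated cells; ≤0 given as 0%. Minimum two separate experiments; representative test reported.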

[5] = Anti-HIV activity (% toxicity) in ATH-8 cells at 5 uM in absence of 2'-deoxycoformycin at 10 uM; type: cell-based; settings: human, ath-8, 5 µM; method in brief: as §2
[6] = Anti-HIV activity (% protection) in ATH-8 cells at 5 uM in presence of 2'-deoxycoformycin at 10 uM; type: functional, Homo sapiens; method in brief: as §2
[7] = Anti-HIV activity (% protection) in ATH-8 cells at 5 uM in absence of 2'-deoxycoformycin at 10 uM; type: functional, Homo sapiens; method in brief: as §2
[8] = Anti-HIV activity (% toxicity) in ATH-8 cells at 5 uM in absence of 2'-deoxycoformycin at 20 uM; type: cell-based; settings: human, ath-8, 5 µM; method in brief: as §2
[9] = Anti-HIV activity (% toxicity) in ATH-8 cells at 5 uM in absence of 2'-deoxycoformycin at 50 uM; type: cell-based; settings: human, ath-8, 5 µM; method in brief: as §2
[10] = Anti-HIV activity (% toxicity) in ATH-8 cells at 5 uM in presence of 2'-deoxycoformycin at 0 uM; type: cell-based; settings: human, ath-8, 5 µM; method in brief: as §2
[11] = Anti-HIV activity (% toxicity) in ATH-8 cells at 5 uM in presence of 2'-deoxycoformycin at 100 uM; type: cell-based; settings: human, ath-8, 5 µM; method in brief: as §2
[12] = Anti-HIV activity (% toxicity) in ATH-8 cells at 5 uM in presence of 2'-deoxycoformycin at 20 uM; type: cell-based; settings: human, ath-8, 5 µM; method in brief: as §2
[13] = Anti-HIV activity (% toxicity) in ATH-8 cells at 5 uM in presence of 2'-deoxycoformycin at 50 uM; type: cell-based; settings: human, ath-8, 5 µM; method in brief: as §2
[14] = Anti-HIV activity (% toxicity) in ATH-8 cells at 5 uM in absence of 2'-deoxycoformycin at 0 uM; type: cell-based; settings: human, ath-8, 5 µM; method in brief: as §2
[15] = Anti-HIV activity (% toxicity) in ATH-8 cells at 5 uM in absence of 2'-deoxycoformycin at 100 uM; type: cell-based; settings: human, ath-8, 5 µM; method in brief: as §2
[16] = Anti-HIV activity (% protection) in ATH-8 cells at 5 uM in absence of 2'-deoxycoformycin at 100 uM; type: functional, Homo sapiens; method in brief: as §2
[17] = Anti-HIV activity (% protection) in ATH-8 cells at 5 uM in absence of 2'-deoxycoformycin at 20 uM; type: functional, Homo sapiens; method in brief: as §2
[18] = Anti-HIV activity (% protection) in ATH-8 cells at 5 uM in absence of 2'-deoxycoformycin at 50 uM; type: functional, Homo sapiens; method in brief: as §2
[19] = Anti-HIV activity (% protection) in ATH-8 cells at 5 uM in presence of 2'-deoxycoformycin at 0 uM; type: functional, Homo sapiens; method in brief: as §2
[20] = Anti-HIV activity (% protection) in ATH-8 cells at 5 uM in presence of 2'-deoxycoformycin at 100 uM; type: functional, Homo sapiens; method in brief: as §2
[21] = Anti-HIV activity (% protection) in ATH-8 cells at 5 uM in presence of 2'-deoxycoformycin at 20 uM; type: functional, Homo sapiens; method in brief: as §2
[22] = Anti-HIV activity (% protection) in ATH-8 cells at 5 uM in presence of 2'-deoxycoformycin at 50 uM; type: functional, Homo sapiens; method in brief: as §2
[23] = Anti-HIV activity (% protection) in ATH-8 cells at 5 uM in absence of 2'-deoxycoformycin at 0 uM; type: functional, Homo sapiens; method in brief: as §2
[24] = Anti-HIV activity (% toxicity) in ATH-8 cells at 5 uM in absence of 2'-deoxycoformycin at 5 uM; type: cell-based; settings: human, ath-8, 5 µM; method in brief: as §2
[25] = Anti-HIV activity (% toxicity) in ATH-8 cells at 5 uM in presence of 2'-deoxycoformycin at 5 uM; type: cell-based; settings: human, ath-8, 5 µM; method in brief: as §2
[26] = Anti-HIV activity (% protection) in ATH-8 cells at 5 uM in absence of 2''-deoxycoformycin at 5 uM; type: functional, Homo sapiens; method in brief: as §2
[27] = Anti-HIV activity (% protection) in ATH-8 cells at 5 uM in presence of 2'-deoxycoformycin at 5 uM; type: functional, Homo sapiens; method in brief: as §2
[28] = (§3) Anti-HIV activity (% toxicity) in ATH-8 cells at 5 uM; type: cell-based; settings: human, ath-8, 5 µM; method in brief: as §2
[29] = (§4) Anti-HIV activity (%toxicity) in ATH-8 cells at 5 uM; type: cell-based; settings: human, ath-8, 5 µM; method in brief: as §2
[30] = as §4; type: cell-based; settings: human, ath-8, 5 µM; method in brief: as §2; remark: listed apart in the source
[31] = as §4; type: cell-based; settings: human, ath-8, 5 µM; method in brief: as §2; remark: listed apart in the source
[32] = Anti-HIV activity (%protection) in ATH-8 cells at 5 uM in absence of 2''-deoxycoformycin at 20 uM; type: functional, Homo sapiens; method in brief: as §2
[33] = Anti-HIV activity (%protection) in ATH-8 cells at 5 uM in absence of 2''-deoxycoformycin at 0 uM; type: functional, Homo sapiens; method in brief: as §2
[34] = Anti-HIV activity (%protection) in ATH-8 cells at 5 uM in absence of 2''-deoxycoformycin at 100 uM; type: functional, Homo sapiens; method in brief: as §2
[35] = Anti-HIV activity (%protection) in ATH-8 cells at 5 uM in absence of 2''-deoxycoformycin at 50 uM; type: functional, Homo sapiens; method in brief: as §2
[36] = Anti-HIV activity (%protection) in ATH-8 cells at 5 uM in absence of 2'-deoxycoformycin at 5 uM; type: functional, Homo sapiens; method in brief: as §2
[37] = as §3; type: cell-based; settings: human, ath-8, 5 µM; method in brief: as §2; remark: listed apart in the source
[38] = (§5) Anti-HIV activity in ATH-8 cells at 5 uM in absence of 2''-deoxycoformycin at 20 uM; type: cell-based; settings: human, ath-8, 5 µM; method in brief: as §2
[39] = as §5; type: functional, Homo sapiens; method in brief: as §2

logP [1]: 0.64
SMILES: CNc1nc(C)nc2c1ncn2[C@@H]1O[C@H](CO)C[C@@H]1F

logP [1]: 0.12
SMILES: Cc1nc(N)c2ncn([C@@H]3O[C@H](CO)C[C@@H]3F)c2n1

logP [1]: -0.29
Vmax [2]: 1.32 µmol/min/unit
Relative rate [3]: 100
SMILES: Nc1ncnc2c1ncn2[C@H]1CC[C@@H](CO)O1
Toxicity [4]: 22%
Toxicity [5]: 0%
Protection [6]: 86%
Protection [7]: 100%

logP [1]: 0.32
Vmax [2]: 0.026 µmol/min/unit
Relative rate [3]: 0.06
SMILES: OCC1CC(F)C(n2cnc3c(Cl)ncnc32)O1 (configuration not stated)
Toxicity [8]: 26%
Toxicity [9]: 46%
Toxicity [10]: 14%
Toxicity [4]: 49%
Toxicity [11]: 72%
Toxicity [12]: 58%
Toxicity [13]: 56%
Toxicity [14]: 0%
Toxicity [5]: 5%
Toxicity [15]: 52%
Protection [16]: 35%
Protection [17]: 57%
Protection [18]: 53%
Protection [19]: 3%
Protection [6]: 15%
Protection [20]: 17%
Protection [21]: 11%
Protection [22]: 14%
Protection [23]: 0%
Protection [7]: 48%

logP [1]: 0.1
SMILES: Cc1nc2c(N)ncnc2n1C1OC(CO)CC1F (configuration not stated)

logP [1]: 0.27
Vmax [2]: 0.00055 µmol/min/unit
Relative rate [3]: 0.04
SMILES: CNc1ncnc2c1ncn2C1OC(CO)CC1F (configuration not stated)
Toxicity [8]: 0%
Toxicity [24]: 0%
Toxicity [9]: 6%
Toxicity [10]: 11%
Toxicity [4]: 7%
Toxicity [11]: 70%
Toxicity [12]: 0%
Toxicity [25]: 3%
Toxicity [13]: 46%
Toxicity [14]: 0%
Toxicity [5]: 0%
Toxicity [15]: 44%
Protection [16]: 27%
Protection [17]: 32%
Protection [18]: 37%
Protection [26]: 13%
Protection [19]: 0%
Protection [6]: 2%
Protection [20]: 0%
Protection [21]: 0%
Protection [27]: 1%
Protection [22]: 0%
Protection [23]: 0%
Protection [7]: 24%

logP [1]: -0.4
SMILES: OCC1CC(F)C(n2cnc3cncnc32)O1 (configuration not stated)

logP [1]: -1.21
SMILES: OCC1CC(F)C(n2cnc3c(O)ncnc32)O1 (configuration not stated)

logP [1]: -1.38
SMILES: Nc1c2ncn(C3OC(CO)CC3F)c2nc[n+]1[O-] (configuration not stated)

logP [1]: 0.73
SMILES: O=C(Nc1ncnc2c1ncn2C1OC(CO)CC1F)c1ccccc1 (configuration not stated)
Toxicity [28]: 8%
Toxicity [29]: 0%
Toxicity [30]: 0%
Toxicity [31]: 0%
Protection [32]: 30%
Protection [33]: 0%
Protection [34]: 21%
Protection [35]: 29%
Protection [36]: 8%
Toxicity [37]: 2%

SMILES: O=c1[nH]cnc2c1ncn2[C@H]1CC[C@@H](CO)O1 [DIDANOSINE]
Toxicity [38]: 0%
Protection [39]: 100%

Vmax [2]: 0.23 µmol/min/unit
Relative rate [3]: 6
SMILES: Nc1ncnc2c1ncn2[C@@H]1O[C@H](CO)C[C@@H]1F [LODENOSINE]
Toxicity [8]: 0%
Toxicity [9]: 0%
Toxicity [10]: 11%
Toxicity [12]: 17%
Toxicity [13]: 54%
Toxicity [14]: 0%
Protection [17]: 70%
Protection [18]: 84%
Protection [19]: 0%
Protection [21]: 68%
Protection [22]: 48%
Protection [23]: 0%

logP [1]: -1.33
SMILES: Nc1ccn([C@H]2CC[C@@H](CO)O2)c(=O)n1 [ZALCITABINE]

logP [1]: 0.05
SMILES: Cc1cn([C@H]2C[C@H](N=[N+]=[N-])[C@@H](CO)O2)c(=O)[nH]c1=O [ZIDOVUDINE]
